Reference: ChEMBL document CHEMBL3853270, “Influence of Birch Bark Triterpenes on Keratinocytes and Fibroblasts from Diabetic and Nondiabetic Donors” (2016)
Calls of active or inactive are those of the source. The rule behind the calls is not given here.

Assays:
Assay type in all cases: functional
[1] = system: Keratinocyte; experiment: Effect on pro-inflammatory related gene expression in non-diabetic young human primary keratinocytes assessed as IL6 mRNA levels at 9.81 uM after 6 hrs by qPCR analysis
[2] = system: Keratinocyte; experiment: Effect on pro-inflammatory related gene expression in non-diabetic adult human primary keratinocytes assessed as IL1B mRNA levels at 9.81 uM after 6 hrs by qPCR analysis
[3] = system: Fibroblast; experiment: Effect on pro-inflammatory related gene expression in diabetic adult human primary fibroblasts assessed as IL1B mRNA levels at 1.96 uM after 6 hrs by qPCR analysis
Outline: (§1)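 Primary human dermal fibroblasts (young or adult nondiabetic, adult diabetic donor) were treated for 6 h against a 0.1% DMSO solvent control. RNA from 320 000 cells per sample was measured by Fluidigm Biomark high-throughput qPCR. Values are fold change relative to solvent control, from four independent experiments, with SD. One-way ANOVA with Bonferroni post-test was applied.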

[4] = system: Fibroblast; experiment: Effect on antiinflammatory related gene expression in diabetic adult human primary fibroblasts assessed as NFKBIA mRNA levels at 1.96 uM after 6 hrs by qPCR analysis
Outline: (§2)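 Primary dermal fibroblasts from one nondiabetic young, one nondiabetic adult and one diabetic adult donor; 320 000 cells per sample, 6 h at 1.96 or 9.81 μM. RNA measured on a high-throughput qPCR chip. Fold change versus 0.1% DMSO control, four independent experiments, SD, one-way ANOVA with Bonferroni post-test.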

[5] = system: Keratinocyte; experiment: Effect on growth factor related gene expression in diabetic adult human primary keratinocytes assessed as PDGFB mRNA levels at 1.96 uM after 6 hrs by qPCR analysis
Outline: (§3)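 Primary human keratinocytes (nondiabetic young or adult, diabetic adult donors) were exposed to compound for 6 h, with 0.1% DMSO as solvent control. Total RNA came from 400 000 cells per sample and was assayed on a Fluidigm Biomark high-throughput qPCR chip. Results are fold change vs solvent control, from 2−4 independent experiments on two donors per group, with SD. Groups were compared by one-way ANOVA with Bonferroni post-test.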

[6] = system: Keratinocyte; experiment: Effect on pro-inflammatory related gene expression in diabetic adult human primary keratinocytes assessed as PTGS2 mRNA levels at 1.96 uM after 6 hrs by qPCR analysis
[7] = system: Fibroblast; experiment: Effect on actin cytoskeleton in human diabetic primary fibroblasts assessed as formation of thin elongated cellular body at 10 nM after 2 hrs by rhodamine phalloidin-staining based fluorescence microscopic analysis
Outline: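 Subconfluent cells on glass coverslips, collagen type I coated for fibroblasts; keratinocytes starved 2 days before stimulation. Exposure 2 h, then rhodamine-phalloidin staining (1:25 in PBS) and fluorescence microscopy. Controls were DMSO as solvent and PDGF (fibroblasts) or CNF1 (keratinocytes). Where used, p38-MAPK inhibitor LN 950 (100 nM) was added 30 min beforehand.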

[8] = system: Fibroblast; experiment: Effect on antioxidant related gene expression in non-diabetic adult human primary fibroblasts assessed as NFE2L2 mRNA levels at 1.96 uM after 6 hrs by qPCR analysis
[9] = system: Fibroblast; experiment: Effect on MMP1 mRNA expression levels in non-diabetic young human primary fibroblasts at 9.81 uM after 6 hrs by qPCR analysis; outline: as §2
[10] = system: Keratinocyte; experiment: Effect on growth factor related gene expression in non-diabetic adult human primary keratinocytes assessed as PDGFB mRNA levels at 9.81 uM after 6 hrs by qPCR analysis; outline: as §3
[11] = system: Fibroblast; experiment: Effect on antioxidant related gene expression in diabetic adult human primary fibroblasts assessed as NFE2L2 mRNA levels at 9.81 uM after 6 hrs by qPCR analysis
[12] = system: Fibroblast; experiment: Effect on chemokines related gene expression in non-diabetic adult human primary fibroblasts assessed as IL8 mRNA levels at 9.81 uM after 6 hrs by qPCR analysis
[13] = system: Fibroblast; experiment: Effect on chemokines related gene expression in non-diabetic adult human primary fibroblasts assessed as WDR26 mRNA levels at 9.81 uM after 6 hrs by qPCR analysis
[14] = system: Fibroblast; experiment: Effect on growth factor related gene expression in non-diabetic young human primary fibroblasts assessed as VEGFA mRNA levels at 1.96 uM after 6 hrs by qPCR analysis; outline: as §1
[15] = system: Keratinocyte; experiment: Effect on pro-inflammatory related gene expression in non-diabetic adult human primary keratinocytes assessed as IL6 mRNA levels at 9.81 uM after 6 hrs by qPCR analysis
[16] = system: Keratinocyte; experiment: Effect on pro-inflammatory related gene expression in non-diabetic young human primary keratinocytes assessed as IL1B mRNA levels at 9.81 uM after 6 hrs by qPCR analysis
[17] = system: Fibroblast; experiment: Effect on transcription factor related gene expression in non-diabetic adult human primary fibroblasts assessed as JUN mRNA levels at 1.96 uM after 6 hrs by qPCR analysis
[18] = system: Keratinocyte; experiment: Effect on transcription factor related gene expression in non-diabetic young human primary keratinocytes assessed as JUN mRNA levels at 9.81 uM after 6 hrs by qPCR analysis
[19] = system: Fibroblast; experiment: Effect on transcription factor related gene expression in non-diabetic adult human primary fibroblasts assessed as JUN mRNA levels at 9.81 uM after 6 hrs by qPCR analysis
[20] = system: Keratinocyte; experiment: Effect on pro-inflammatory related gene expression in non-diabetic adult human primary keratinocytes assessed as IL1R1 mRNA levels at 1.96 uM after 6 hrs by qPCR analysis
[21] = system: Fibroblast; experiment: Effect on pro-inflammatory related gene expression in diabetic adult human primary fibroblasts assessed as IL6 mRNA levels at 9.81 uM after 6 hrs by qPCR analysis; outline: as §1
[22] = system: Fibroblast; experiment: Effect on growth factors related gene expression in non-diabetic adult human primary fibroblasts assessed as FGF2 mRNA levels at 1.96 uM after 6 hrs by qPCR analysis; outline: as §1
[23] = system: Fibroblast; experiment: Effect on pro-inflammatory related gene expression in non-diabetic young human primary fibroblasts assessed as IL1R1 mRNA levels at 9.81 uM after 6 hrs by qPCR analysis
[24] = system: Keratinocyte; experiment: Effect on transcription factor related gene expression in diabetic adult human primary keratinocytes assessed as JUN mRNA levels at 1.96 uM after 6 hrs by qPCR analysis
[25] = system: Fibroblast; experiment: Effect on pro-inflammatory related gene expression in diabetic adult human primary fibroblasts assessed as IL1R1 mRNA levels at 9.81 uM after 6 hrs by qPCR analysis; outline: as §1
[26] = system: Fibroblast; experiment: Effect on antioxidant related gene expression in non-diabetic adult human primary fibroblasts assessed as SOD2 mRNA levels at 9.81 uM after 6 hrs by qPCR analysis
[27] = system: Fibroblast; experiment: Effect on chemokines related gene expression in non-diabetic young human primary fibroblasts assessed as CCL2 mRNA levels at 1.96 uM after 6 hrs by qPCR analysis
[28] = system: Keratinocyte; experiment: Effect on MMP1 mRNA expression levels in diabetic adult human primary keratinocytes at 1.96 uM after 6 hrs by qPCR analysis
Outline: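 Primary keratinocytes from nondiabetic young and adult and diabetic adult donors; 400 000 cells per sample, 6 h exposure at 1.96 or 9.81 μM. RNA extracted and read on a high-throughput qPCR chip. Results are fold change versus 0.1% DMSO solvent control from 5−7 independent experiments over two donors per group, SD, one-way ANOVA with Bonferroni post-test.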

C=C(C)[C@@H]1CC[C@]2(CO)CC[C@]3(C)[C@H](CC[C@@H]4[C@@]5(C)CC[C@H](O)C(C)(C)[C@@H]5CC[C@]43C)[C@@H]12 [BETULIN]
fold change (FC) [1]: 6
fold change (FC) [2]: 0.9
fold change (FC) [3]: 7.6
fold change (FC) [4]: 3.1
fold change (FC) [5]: 1
fold change (FC) [6]: 1.3
Activity [7]: Active
fold change (FC) [8]: 1.3
fold change (FC) [9]: 1
fold change (FC) [10]: 0.9
fold change (FC) [11]: 1.5
fold change (FC) [12]: 991
fold change (FC) [13]: 1.3
fold change (FC) [14]: 1.7
fold change (FC) [15]: 24.1
fold change (FC) [16]: 0.9
fold change (FC) [17]: 1.9
fold change (FC) [18]: 1.8
fold change (FC) [19]: 3.1
fold change (FC) [20]: 0.7
fold change (FC) [21]: 5.3
fold change (FC) [22]: 2.9
fold change (FC) [23]: 3.9
fold change (FC) [24]: 1.2
fold change (FC) [25]: 1.9
fold change (FC) [26]: 18
fold change (FC) [27]: 4.3
fold change (FC) [28]: 1.2
